Assay results from ChEMBL document CHEMBL4765260, “Inclusion of a 5-fluorouracil moiety in nitrogenous bases derivatives as human carbonic anhydrase IX and XII inhibitors produced a targeted action against MDA-MB-231 and T47D breast cancer cells” (Eur J Med Chem, 2020).
Blank lines part the entries; values can stand above or below the compound they belong to. Activity calls are given as the source filed them. No cut-off for these calls is given here.

How the values were obtained:
Carbonic anhydrase 9 [1] = target: T1, Carbonic anhydrase 9 (Homo sapiens, UniProt Q16790); experiment: Inhibition of recombinant human CA9 pre-incubated for 15 mins measured by phenol red dye based stopped flow CO2 hydration assay
MDA-MB-231 [2] = experiment: Antiproliferative activity against human MDA-MB-231 cells assessed as cell viability measured after 72 hrs by SRB assay; assay type: functional, cell-based
Method in brief: (§1)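 SRB colorimetric assay on ATCC-sourced cell lines kept in RPMI or DMEM with 10% heat-inactivated FBS, penicillin 100 units/mL and streptomycin at 37 °C in humidified 5% CO2. Preliminary screen: each compound tested in triplicate at two fixed concentrations (10 and 100). Read-out is percent cell viability.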

T47D [3] = experiment: cells; conditions: Homo sapiens, 72 h
SK-OV-3 = experiment: Antiproliferative activity against human SK-OV-3 cells assessed as cell viability measured after 72 hrs by SRB assay; assay type: functional, cell-based; method in brief: as §1
HeLa = experiment: Antiproliferative activity against human HeLa cells assessed as cell viability measured after 72 hrs by SRB assay; assay type: functional, cell-based; method in brief: as §1
HL-60 = experiment: Antiproliferative activity against human HL-60 cells assessed as cell viability measured after 72 hrs by SRB assay; assay type: functional, cell-based; method in brief: as §1
COLO 205 = experiment: Antiproliferative activity against human COLO 205 cells assessed as cell viability measured after 72 hrs by SRB assay; assay type: functional, cell-based; method in brief: as §1
A549 = experiment: Antiproliferative activity against human A549 cells assessed as cell viability measured after 72 hrs by SRB assay; assay type: functional, cell-based; method in brief: as §1
MCF7 = experiment: Antiproliferative activity against human MCF7 cells assessed as cell viability measured after 72 hrs by SRB assay; assay type: functional, cell-based; method in brief: as §1
T47D [4] = experiment: Antiproliferative activity against human T47D cells assessed as cell viability measured after 72 hrs by SRB assay; assay type: functional, cell-based; method in brief: as §1
MDA-MB-231 [5] = experiment: cells; conditions: Homo sapiens, MDA-MB-231, 72 h
Carbonic anhydrase 1 = Carbonic anhydrase 1 (Homo sapiens, UniProt P00915); experiment: Inhibition of recombinant human CA1 pre-incubated for 6 hrs measured by phenol red dye based stopped flow CO2 hydration assay
Chain of Carbonic anhydrase 1 (P00915 whole entry): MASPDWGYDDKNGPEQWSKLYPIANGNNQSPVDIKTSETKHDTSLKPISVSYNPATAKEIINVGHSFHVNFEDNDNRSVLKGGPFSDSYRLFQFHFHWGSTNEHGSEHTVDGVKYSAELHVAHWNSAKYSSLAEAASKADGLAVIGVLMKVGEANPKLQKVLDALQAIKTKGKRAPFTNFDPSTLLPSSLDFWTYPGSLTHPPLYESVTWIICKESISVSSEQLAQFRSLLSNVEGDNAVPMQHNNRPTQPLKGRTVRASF
Method in brief: (§2)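 Stopped-flow CO2 hydration at 0.2 mM phenol red (557 nm) in 20 mM Hepes pH 7.5 with 20 mM Na2SO4, initial rates followed for 10–100 s. CO2 1.7–17 mM; ≥6 traces of the first 5–10% of reaction per inhibitor; uncatalysed rate subtracted. Inhibitor diluted in assay buffer down to 0.01 nM, preincubated with enzyme 6 h at room temperature. Values are means of 3 assays.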

Carbonic anhydrase 2 = Carbonic anhydrase 2 (Homo sapiens, UniProt P00918); experiment: Inhibition of recombinant human CA2 pre-incubated for 6 hrs measured by phenol red dye based stopped flow CO2 hydration assay; method in brief: as §2
Carbonic anhydrase 9 [6] = target: T1, Carbonic anhydrase 9; experiment: Inhibition of recombinant human CA9 pre-incubated for 6 hrs measured by phenol red dye based stopped flow CO2 hydration assay; method in brief: as §2
Carbonic anhydrase 12 = Carbonic anhydrase 12 (Homo sapiens, UniProt O43570); experiment: Inhibition of recombinant human CA12 pre-incubated for 6 hrs measured by phenol red dye based stopped flow CO2 hydration assay; method in brief: as §2
Chain of Carbonic anhydrase 12 (O43570 whole entry): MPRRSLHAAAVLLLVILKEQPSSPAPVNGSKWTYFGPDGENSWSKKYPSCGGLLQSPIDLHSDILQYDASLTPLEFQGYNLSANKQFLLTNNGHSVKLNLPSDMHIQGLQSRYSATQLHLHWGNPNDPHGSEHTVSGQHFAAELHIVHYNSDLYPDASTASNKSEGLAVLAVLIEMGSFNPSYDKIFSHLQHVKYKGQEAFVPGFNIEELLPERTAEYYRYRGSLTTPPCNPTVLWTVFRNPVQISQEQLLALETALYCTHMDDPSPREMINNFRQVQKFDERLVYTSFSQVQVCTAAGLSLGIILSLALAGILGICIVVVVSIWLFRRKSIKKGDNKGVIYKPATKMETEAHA

T47D [7] = experiment: Induction of apoptosis in human T47D cells assessed as early apoptotic cells at […] uM measured after 24 hrs by Annexin V-FITC stain based flow cytometry method (reference value: 0.39%); assay type: functional
T47D [8] = experiment: Induction of apoptosis in human T47D cells assessed as viable cells at […] uM measured after 24 hrs by Annexin V-FITC stain based flow cytometry method relative to control; assay type: functional, cell-based; conditions: dose 7.56 µM
T47D [9] = experiment: Induction of cell cycle arrest in human T47D cells assessed as accumulation of cells in G2/M phase at […] uM measured after 24 hrs by DNA flow cytometry assay (reference value: 16.59%); assay type: functional
T47D [10] = experiment: Induction of cell cycle arrest in human T47D cells assessed as accumulation of cells in sub-G1 phase at […] uM measured after 24 hrs by DNA flow cytometry assay (reference value: 2.41%); assay type: functional
T47D [11] = experiment: Induction of apoptosis in human T47D cells assessed as necrotic cells at […] uM measured after 24 hrs by Annexin V-FITC stain based flow cytometry method (reference value: 1.91%); assay type: functional
T47D [12] = experiment: Induction of apoptosis in human T47D cells assessed as late apoptotic cells at […] uM measured after 24 hrs by Annexin V-FITC stain based flow cytometry method (reference value: 0.17%); assay type: functional
T47D [13] = experiment: Induction of apoptosis in human T47D cells assessed as viable cells at […] uM measured after 24 hrs by Annexin V-FITC stain based flow cytometry method; assay type: functional, cell-based; conditions: dose 2.45 µM

Structure (SMILES): CN(C)c1ccc(CN(CCc2ccc(S(N)(=O)=O)cc2)C(=O)Cn2cc(F)c(=O)[nH]c2=O)cc1
Ki (Carbonic anhydrase 9 [1]): 26.8 nM

Structure (SMILES): NS(=O)(=O)c1ccc(CCNC(=O)Cn2cc(F)c(=O)[nH]c2=O)cc1
Ki (Carbonic anhydrase 9 [1]): 24.8 nM

Structure (SMILES): N#Cc1ccc(CN(CCc2ccc(S(N)(=O)=O)cc2)C(=O)Cn2cc(F)c(=O)[nH]c2=O)cc1
Ki (Carbonic anhydrase 9 [1]): 4.9 nM

Structure (SMILES): NS(=O)(=O)c1ccc(CCN(Cc2ccc(Cl)cc2)C(=O)Cn2cc(F)c(=O)[nH]c2=O)cc1
growth inhibition (GI) (MDA-MB-231 [2]): Active | IC50 (T47D [3]): 18900 nM | growth inhibition (GI) (SK-OV-3): inactive | Ki (Carbonic anhydrase 9 [1]): 4.2 nM | growth inhibition (GI) (HeLa): inactive | growth inhibition (GI) (HL-60): inactive | growth inhibition (GI) (COLO 205): inactive | growth inhibition (GI) (A549): inactive | growth inhibition (GI) (MCF7): inactive | growth inhibition (GI) (T47D [4]): Active | IC50 (MDA-MB-231 [5]): 40900 nM

Structure (SMILES): NS(=O)(=O)c1ccc(CCN(Cc2ccccc2)C(=O)Cn2cc(F)c(=O)[nH]c2=O)cc1
Ki (Carbonic anhydrase 9 [1]): 3.5 nM

Structure (SMILES): COc1ccc(CN(CCc2ccc(S(N)(=O)=O)cc2)C(=O)Cn2cc(F)c(=O)[nH]c2=O)cc1
Activity (T47D [7]; 2.45 µM): 7.31% | growth inhibition (GI) (MDA-MB-231 [2]): Active | IC50 (T47D [3]): 2450 nM | growth inhibition (GI) (SK-OV-3): inactive | Ki (Carbonic anhydrase 9 [1]): 1.9 nM | growth inhibition (GI) (HeLa): inactive | growth inhibition (GI) (HL-60): inactive | growth inhibition (GI) (COLO 205): inactive | Activity (T47D [13]): Active | Activity (T47D [9]; 2.45 µM): 35.47% | growth inhibition (GI) (A549): inactive | Activity (T47D [10]; 2.45 µM): 18.04% | Activity (T47D [11]; 2.45 µM): 2.51% | growth inhibition (GI) (MCF7): inactive | Activity (T47D [12]; 2.45 µM): 12.19% | growth inhibition (GI) (T47D [4]): Active | IC50 (MDA-MB-231 [5]): 6860 nM

Structure (SMILES): NS(=O)(=O)c1ccc(CCN(Cc2ccc(F)cc2)C(=O)Cn2cc(F)c(=O)[nH]c2=O)cc1
Ki (Carbonic anhydrase 9 [1]): 11.8 nM

Structure (SMILES): Cc1cc(=O)oc2cc(NC(=O)Cn3cc(F)c(=O)[nH]c3=O)ccc12
growth inhibition (GI) (MDA-MB-231 [2]): Active | IC50 (T47D [3]): 13200 nM | growth inhibition (GI) (SK-OV-3): inactive | growth inhibition (GI) (HeLa): inactive | Ki (Carbonic anhydrase 1): > 10000 nM | growth inhibition (GI) (HL-60): inactive | growth inhibition (GI) (COLO 205): inactive | Ki (Carbonic anhydrase 2): > 10000 nM | growth inhibition (GI) (A549): inactive | Ki (Carbonic anhydrase 9 [6]): 16.5 nM | growth inhibition (GI) (MCF7): inactive | growth inhibition (GI) (T47D [4]): Active | Ki (Carbonic anhydrase 12): 23.2 nM | IC50 (MDA-MB-231 [5]): 32000 nM

Structure (SMILES): O=C(Cn1cc(F)c(=O)[nH]c1=O)Oc1ccc2ccc(=O)oc2c1
Ki (Carbonic anhydrase 1): > 10000 nM | Ki (Carbonic anhydrase 2): > 10000 nM | Ki (Carbonic anhydrase 9 [6]): 36.8 nM | Ki (Carbonic anhydrase 12): 14.4 nM

The next lines start with results.

Ki (Carbonic anhydrase 9 [1]): 29.2 nM
Structure (SMILES): NS(=O)(=O)c1ccc(CNC(=O)Cn2cc(F)c(=O)[nH]c2=O)cc1

Ki (Carbonic anhydrase 1): > 10000 nM | Ki (Carbonic anhydrase 2): > 10000 nM | Ki (Carbonic anhydrase 9 [6]): 173 nM | Ki (Carbonic anhydrase 12): 408 nM
Structure (SMILES): Cc1cc(=O)oc2cc(-n3cc(Cn4cc(F)c(=O)[nH]c4=O)nn3)ccc12

Ki (Carbonic anhydrase 9 [1]): 4.8 nM
Structure (SMILES): NS(=O)(=O)c1ccc(NC(=O)Cn2cc(F)c(=O)[nH]c2=O)cc1

IC50 (T47D [3]): 7560 nM | Ki (Carbonic anhydrase 9 [1]): 453 nM | IC50 (MDA-MB-231 [5]): 25500 nM
Structure (SMILES): NS(=O)(=O)c1ccc(O)c(NC(=O)Cn2cc(F)c(=O)[nH]c2=O)c1
Activity (T47D [7]; 7.56 µM): 3.59% | growth inhibition (GI) (MDA-MB-231 [2]): Active | growth inhibition (GI) (SK-OV-3): inactive | growth inhibition (GI) (HeLa): inactive | growth inhibition (GI) (HL-60): inactive | growth inhibition (GI) (COLO 205): inactive | Activity (T47D [8]): Active | Activity (T47D [9]; 7.56 µM): 26.83% | growth inhibition (GI) (A549): inactive | Activity (T47D [10]; 7.56 µM): 12.72% | Activity (T47D [11]; 7.56 µM): 1.36% | growth inhibition (GI) (MCF7): inactive | Activity (T47D [12]; 7.56 µM): 9.62% | growth inhibition (GI) (T47D [4]): Active

IC50 (T47D [3]): 33500 nM | Ki (Carbonic anhydrase 9 [1]): 0.47 nM | IC50 (MDA-MB-231 [5]): 22800 nM
Structure (SMILES): NS(=O)(=O)c1ccc(-n2cc(Cn3cc(F)c(=O)[nH]c3=O)nn2)cc1
growth inhibition (GI) (MDA-MB-231 [2]): Active | growth inhibition (GI) (SK-OV-3): inactive | growth inhibition (GI) (HeLa): inactive | growth inhibition (GI) (HL-60): inactive | growth inhibition (GI) (COLO 205): inactive | growth inhibition (GI) (A549): inactive | growth inhibition (GI) (MCF7): inactive | growth inhibition (GI) (T47D [4]): Active

Ki (Carbonic anhydrase 9 [1]): 11.2 nM
Structure (SMILES): NS(=O)(=O)c1ccc(-n2cc(Cn3cc(F)c(=O)[nH]c3=O)nn2)c(Cl)c1

Ki (Carbonic anhydrase 9 [1]): 44.7 nM
Structure (SMILES): NS(=O)(=O)c1cccc(NC(=O)Cn2cc(F)c(=O)[nH]c2=O)c1

Ki (Carbonic anhydrase 9 [1]): 105 nM
Structure (SMILES): NS(=O)(=O)c1cccc(-n2cc(Cn3cc(F)c(=O)[nH]c3=O)nn2)c1

Ki (Carbonic anhydrase 9 [1]): 3.8 nM
Structure (SMILES): NS(=O)(=O)c1ccc(-n2cc(Cn3cc(F)c(=O)[nH]c3=O)nn2)c(Br)c1
